From ChEMBL document CHEMBL5029174, “Discovery of structurally distinct tricyclic M4 positive allosteric modulator (PAM) chemotypes - Part 2” (Bioorg Med Chem Lett, 2021)

How the values were obtained:
[1] = biological target: T1, Muscarinic acetylcholine receptor M4 (Homo sapiens) (UniProt P08173); experiment: Positive allosteric modulation of human muscarinic acetylcholine M4/Gqi5 receptor expressed in CHO cells in presence of acetylcholine at EC20 concentration by calcium mobilization assay relative to control; type: functional, cell-based
T1 sequence (whole entry): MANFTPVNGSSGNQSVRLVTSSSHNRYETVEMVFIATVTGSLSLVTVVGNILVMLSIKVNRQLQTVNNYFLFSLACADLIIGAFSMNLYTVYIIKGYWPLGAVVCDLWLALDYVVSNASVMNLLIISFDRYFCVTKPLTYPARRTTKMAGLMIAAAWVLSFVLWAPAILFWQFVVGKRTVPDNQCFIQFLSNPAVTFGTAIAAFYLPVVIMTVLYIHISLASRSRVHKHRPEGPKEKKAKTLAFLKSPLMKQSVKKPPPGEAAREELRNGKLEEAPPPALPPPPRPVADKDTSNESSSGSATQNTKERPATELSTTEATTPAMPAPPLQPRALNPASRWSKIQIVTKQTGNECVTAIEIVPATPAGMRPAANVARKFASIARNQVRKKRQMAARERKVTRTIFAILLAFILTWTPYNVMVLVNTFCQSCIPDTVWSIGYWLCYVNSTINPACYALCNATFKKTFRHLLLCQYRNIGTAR
How it was run: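 CHO cells stably expressing human M4 with a chimeric Gq protein were tested by calcium mobilization in the presence of an EC20 fixed concentration of acetylcholine. EC50 values come from concentration-response curves. Efficacy is given as % of the maximal acetylcholine response. Each value is n = 1 independent experiment run in triplicate.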

[2] = biological target: T2, Muscarinic acetylcholine receptor M4 (Homo sapiens, UniProt P08173); experiment: Positive allosteric modulation of human muscarinic acetylcholine M4/Gqi5 receptor expressed in CHO cells in presence of acetylcholine at EC20 concentration by calcium mobilization assay; type: functional, cell-based
T2 sequence (P08173 whole entry): T1 sequence (whole entry)

[3] = Intrinsic clearance in human liver microsomes; conditions: read-out: CLH
[4] = Intrinsic clearance in rat liver microsomes; conditions: read-out: CLH
[5] = Brain to plasma partition coefficient, Kp of the compound in Sprague-Dawley rat at 0.2 mg/kg, iv measured at […]; type: ADME, organism-based; conditions: time 0.25 hrs
[6] = filed as positive allosteric modulator

Cc1cc(C)c2c(n1)sc1c(NC3CC(c4ccncc4)C3)ncnc12 (stereo not given)
%max [1, 6]: 67%
EC50 ([2]; read-out: EC50): 341 nM

Cc1cc(C)c2c(n1)sc1c(N3CC4(COC4)C3)ncnc12
predicted hepatic clearance [3]: 18 mL/min/kg
predicted hepatic clearance [4]: 63 mL/min/kg
Kp [5]: 4.47
%max [1, 6]: 84%

Cc1cc(C)c2c(n1)sc1c(OCc3ccc(C(C)(C)O)cc3)ncnc12
%max [1, 6]: 40%
EC50 ([2]; read-out: EC50): 8740 nM

Cc1cc(C)c2c(n1)sc1c(N3CCCC3)ncnc12
predicted hepatic clearance [3]: 18 mL/min/kg
predicted hepatic clearance [4]: 68 mL/min/kg
Kp [5]: 5.36
%max [1, 6]: 67%

COCC1CN(c2ncnc3c2sc2nc(C)cc(C)c23)C1
%max [1, 6]: 50%

COc1ccc(C2CC2Nc2ncnc3c2sc2nc(C)cc(C)c23)cc1 (stereo not given)
%max [1, 6]: 61%

Cc1cc(C)c2c(n1)sc1c(NC3CN(c4ncc(C(F)(F)F)cn4)C3)ncnc12
%max [1, 6]: 52%

Cc1cc(C)c2c(n1)sc1c(C3CCCCC3)ncnc12
%max [1, 6]: 71%

Cc1cc(C)c2c(n1)sc1c(NCc3ncc(F)cn3)ncnc12
%max [1]: 30%
EC50 ([2]; read-out: EC50): > 10000 nM

Cc1cc(C)c2c(n1)sc1c(NCc3ccc(OC(F)(F)F)cc3)ncnc12
EC50 ([2]; cho): Not Active

Cc1cc(C)c2c(n1)sc1c(NCc3ccc(F)c(Cl)c3)ncnc12
EC50 ([2]; cho): Not Active

Cc1cc(C)c2c(n1)sc1c(C3CCN(C(=O)C4(C)CC4)CC3)ncnc12
predicted hepatic clearance [3]: 11 mL/min/kg
predicted hepatic clearance [4]: 59 mL/min/kg
Kp [5]: 0.54
%max [1, 6]: 72%
EC50 ([2]; read-out: EC50): 234 nM

Cc1cc(C)c2c(n1)sc1c(NC3CCC3)nccc12
predicted hepatic clearance [3]: 20 mL/min/kg
predicted hepatic clearance [4]: 69 mL/min/kg
Kp [5]: 10.4
%max [1, 6]: 90%

Cc1cc(C)c2c(n1)oc1c(NC3CN(c4cc(Cl)ncc4Cl)C3)ncnc12
%max [1, 6]: 49%

Cc1cc(C)c2c(n1)oc1c(NC3CN(c4ncc(C(F)(F)F)cn4)C3)ncnc12
EC50 ([2]; cho): Not Active

Cc1cc(C)c2c(n1)sc1c(NC3CCCC3)nccc12
%max [1, 6]: 71%

Cc1ccc(CNc2ncnc3c2sc2nc(C)cc(C)c23)c(F)c1
EC50 ([2]; cho): Not Active

Cc1cc(C)c2c(n1)sc1c(NCc3ccc4c(c3)COC4)ncnc12
%max [1, 6]: 41%
EC50 ([2]; read-out: EC50): 1140 nM

Cc1cc(C)c2c(n1)sc1c(C3CCN(C(=O)C4CC4)CC3)ncnc12
%max [1, 6]: 62%

Cc1cc(C)c2c(n1)sc1c(C)ncnc12
%max [1, 6]: 58%

Cc1cc(C)c2c(n1)oc1c(NCc3ccc(C(C)(C)O)cc3)ncnc12
EC50 ([2]; cho): Not Active

Cc1cc(C)c2c(n1)sc1c(NCc3ccc4sccc4c3)ncnc12
EC50 ([2]; cho): Not Active

Cc1cc(C)c2c(n1)sc1c(NCc3ccc(C(C)(C)O)cc3)nccc12
predicted hepatic clearance [3]: 15 mL/min/kg
predicted hepatic clearance [4]: 58 mL/min/kg
Kp [5]: 2.27
%max [1, 6]: 101%

Cc1cc(C)c2c(n1)sc1c(NC3CN(c4ncc(C(F)(F)F)cn4)C3)nccc12
%max [1, 6]: 80%

Cc1cc(C)c2c(n1)oc1c(NC3CC3)ncnc12
%max [1, 6]: 64%

Cc1cc(C)c2c(n1)sc1c(NCc3ccc(OC(F)F)cc3)ncnc12
%max [1, 6]: 45%
EC50 ([2]; read-out: EC50): 4010 nM

Cc1cc(C)c2c(n1)sc1c(N3CCCC3)nccc12
predicted hepatic clearance [3]: 19 mL/min/kg
predicted hepatic clearance [4]: 68 mL/min/kg
Kp [5]: 37.1
%max [1, 6]: 98%

Cc1cc(C)c2c(n1)oc1c(NC3CCC3)ncnc12
%max [1, 6]: 44%

Cc1cc(C)c2c(n1)sc1c(NCc3ccc(C(F)(F)F)cn3)ncnc12
EC50 ([2]; cho): Not Active

Cc1cc(C)c2c(n1)sc1c(NCc3ccc4c(n3)CCC4)ncnc12
%max [1]: 30%
EC50 ([2]; read-out: EC50): 2560 nM

Cc1cc(C)c2c(n1)sc1c(C3CCN(CC4CC4)CC3)ncnc12
EC50 ([2]; cho): Not Active

Cc1cc(C)c2c(n1)sc1c(C3CCOCC3)ncnc12
%max [1, 6]: 99%
EC50 ([2]; read-out: EC50): 152 nM

Cc1cc(C)c2c(n1)oc1c(N3CCCC3)ncnc12
EC50 ([2]; cho): Not Active

Cc1cc(C)c2c(n1)sc1c(N3CCC3)ncnc12
predicted hepatic clearance [3]: 20 mL/min/kg
predicted hepatic clearance [4]: 64 mL/min/kg
Kp [5]: 6.49
%max [1, 6]: 59%

Cc1cc(C)c2c(n1)sc1c(N3CC4CC4C3)ncnc12 (stereo not given)
%max [1, 6]: 75%

Cc1cc(C)c2c(n1)sc1c(NCc3ccc(C(C)(C)O)cc3F)ncnc12
%max [1, 6]: 74%
EC50 ([2]; read-out: EC50): 2320 nM

Cc1cc(C)c2c(n1)sc1c(NCc3cnc(C)nc3)ncnc12
%max [1, 6]: 54%

Cc1cc(C)c2c(n1)sc1c(N3CC(F)(F)C3)ncnc12
%max [1, 6]: 69%

COc1ccc(CNc2ncnc3c2oc2nc(C)cc(C)c23)cc1F
EC50 ([2]; cho): Not Active

Cc1cc(C)c2c(n1)sc1c(NCc3ccc(S(C)(=O)=O)cc3)ncnc12
predicted hepatic clearance [3]: 12 mL/min/kg
predicted hepatic clearance [4]: 50 mL/min/kg
Kp [5]: 0.45
%max [1, 6]: 42%

Cc1cc(C)c2c(n1)sc1c(C3CCN(c4cncc(F)c4)CC3)ncnc12
EC50 ([2]; cho): Not Active

Cc1cc(C)c2c(n1)sc1c(C3CC3)ncnc12
%max [1, 6]: 62%

Cc1cc(C)c2c(n1)sc1c(C3CCNCC3)ncnc12
%max [1, 6]: 44%

Cc1cc(C)c2c(n1)sc1c(NCc3ccc(C(C)(C)O)cc3)ncnc12
%max [1, 6]: 76%

Cc1cc(C)c2c(n1)sc1c(-c3nccs3)ncnc12
%max [1, 6]: 62%

Cc1cc(C)c2c(n1)sc1c(N(C)C)nccc12
%max [1, 6]: 82%

COc1ccc(CNc2nccc3c2sc2nc(C)cc(C)c23)cc1F
%max [1, 6]: 90%

Cc1cc(C)c2c(n1)sc1c(NCc3ccc(-n4ccnc4)nc3)ncnc12
%max [1]: 34%
EC50 ([2]; read-out: EC50): 1560 nM

Cc1cc(C)c2c(n1)sc1c(NC3CCC3)ncnc12
%max [1, 6]: 76%

Cc1cc(C)c2c(n1)sc1c(NCc3ccc(CN4CCOCC4)cc3)ncnc12
%max [1, 6]: 47%
EC50 ([2]; read-out: EC50): 1110 nM
